Compounds with a hit are over-represented: about 1.9% of the library has one in this group of screens.
b-catenin transl: modulators of beta-catenin nuclear translocation; actives 0.3% (n = 190,000); nuclear translocation activity, % at 5 µM; HeLa beta-catenin nuclear translocation, immunofluorescence imaging;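 active means nuclear translocation activity above 50% at 5 µM, with a well cell count of 50 or more; inconclusive means wells under 50 cells across six images, flagged as toxic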;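 further: per-cell ratio of nuclear to cytoplasmic median beta-catenin stain intensity; plate controls were DMSO negative control for no effect and GSK-3 inhibitor IX positive control for full effect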
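Test system: human HeLa cells, native beta-catenin. Compound dosing: 5 µM primary single dose, 0.1% DMSO, 0.02–20 µM confirmation series. Incubation: compound exposure 24 h at 37°C. Detection: beta-catenin immunostaining with DAPI counterstain, 20x imaging, 6 fields/well. Read-out basis: Nuclear/cytoplasmic beta-catenin signal ratio, % activation.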
MT stabilize HCS: microtubule stabilization, imaging screen | % tubulin-high responders, % at 10 µM | actives 0.83% (n = 200,000) | AID 2205 | HeLa tubulin immunostaining HCS, 24 h; share of cells brighter than vehicle mean+2SD;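 active means plate Z-score above 3 for both tubulin-high and condensed-nucleus cell shares, with cell loss under 80%, at 10 µM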;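 further: anti alpha tubulin signal scored within the nucleus-defined area of each cell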
ROMK primary: modulators of human ROMK potassium channel. P48048. Tet-inducible ROMK, thallium flux fluorescence; actives lie on both sides. actives 2% (n = 130,000). B-score at 10 µM. AID 1918;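 active means signal ratio slope over the read window, or its plate-corrected B-score, at least 3 SD from the plate mean, either direction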;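 further: B-score of the F/F0 ratio slope over 7 to 12 s after thallium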
Target sequence (P48048 whole entry, looked up): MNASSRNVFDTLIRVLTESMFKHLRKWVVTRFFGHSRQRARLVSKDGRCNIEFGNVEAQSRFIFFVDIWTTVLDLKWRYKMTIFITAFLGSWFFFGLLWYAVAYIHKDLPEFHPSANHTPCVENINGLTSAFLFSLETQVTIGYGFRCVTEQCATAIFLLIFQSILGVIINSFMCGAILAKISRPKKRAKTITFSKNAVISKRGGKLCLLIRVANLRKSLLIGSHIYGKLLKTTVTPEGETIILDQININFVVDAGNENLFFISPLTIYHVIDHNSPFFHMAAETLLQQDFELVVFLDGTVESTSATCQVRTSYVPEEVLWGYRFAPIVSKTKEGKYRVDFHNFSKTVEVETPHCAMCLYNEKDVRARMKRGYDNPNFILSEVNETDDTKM
ROMK retest: confirmation of human ROMK potassium channel modulators; ROMK thallium flux, fluorescence ratio; hits give low values; actives 54% (n = 3,000); shares compounds with ROMK primary; normalized thallium flux (F/F0 slope) at 10 µM;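 active means Flux at 10 µM at least 3 SD below or above vehicle control mean in one or both replicates; inconclusive means no clear call, values can overlap the other calls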
An asterisk follows results filed as active; ? = inconclusive; . = no result shown.

SMILES | b-catenin transl | MT stabilize HCS | ROMK primary | ROMK retest
CCOC(=O)c1c(NC(=O)COc2ncnc3ccccc23)sc(C)c1CC | 0 | 4 | . | .
Cc1cccc(C)c1NC(=O)C(c1ccc(Cl)cc1Cl)N1CCCCC1 (configuration not stated) | . | 1 | . | .
CCCCc1ccc(N=N/C(C(=O)Nc2cc(OC)c(NC(C)=O)cc2OC)=C(/C)O)cc1 | -3 | 1 | . | .
COc1ccc(/C=N/NC(=S)SC)cc1OC | -1 | 2 | 1.7 | .
Cc1c(/C(O)=C2\C(=O)C(=O)N(CCN(C)C)C2c2ccccc2)cnn1-c1ccccc1 (configuration not stated) | 1 | . | . | 0.078
CCCN(C#N)c1nc(NCC)nc(NC(C)C)n1 | -3 | 3 | -0.61 | .
O=C(c1cnsn1)N1CCN(c2ccccn2)CC1 | 2 | 3 | 1.6* | 0.073
Brc1ccc2ncnc(Nc3ccc(N4CCOCC4)cc3)c2c1 | 0 | 3 | . | .
O=C(N/N=C/c1c[nH]c2ccccc12)c1cc(-c2ccccc2)n[nH]1 | -1 | 5 | . | .
O=C(COc1ccc(Cl)cc1Cl)N1CCN(c2ccccn2)CC1 | -1 | 3 | -2.1 | .
Cn1c(CN2CCN(C(=O)c3ccc(F)cc3)CC2)nc2cc([N+](=O)[O-])ccc21 | -1 | 3 | . | .
COc1cc(N=Nc2cccc(S(N)(=O)=O)c2)c2ccccc2c1N | 0 | . | . | .
COCCCN1CN=C(Nc2nc3ccccc3o2)NC1 | -1 | 3 | -0.3 | .
CNC(=O)c1sccc1-n1cccc1 | . | 1 | 2.9* | 0.076
COc1ccc(-c2nc(C(N)=O)c3[nH]c(=O)n(-c4cccc(Cl)c4)c3n2)cc1OC | . | 1 | . | .
CC(C)OC(=O)c1c2c(n3ccccc13)C(=O)c1ccccc1C2=O | 0 | 2 | . | 0.051*
O=C(O)c1cc2nc(C3CC3)cc(C(F)(F)F)n2n1 | -1 | 5 | . | .
COc1cc(OC)cc(C(=O)N[C@H](C(=O)Nc2cccc(S(=O)(=O)N3CCCC3)c2)C(C)C)c1 | -1 | . | . | .
COC(=O)c1ccc(Oc2cc(C)nc(-n3nc(C)cc3C)n2)cc1 | . | 20* | 4.9* | 0.093
O=C(COc1cc(Cl)c(Cl)cc1Cl)N1CCN(c2ccccn2)CC1 | 0 | 2 | -3* | 0.066*
COc1ccccc1N1CCN(S(=O)(=O)CC23CCC(CC2=O)C3(C)C)CC1 (configuration not stated) | . | 2 | . | .
Cc1cc(Br)ccc1S(=O)(=O)n1ccnc1C | 0 | 2 | -0.18 | .
O=C(Nc1ccc(F)cc1)Nc1nnc(-c2ccncc2)s1 | 4 | 3 | -2.1* | 0.08
COC(=O)N/N=C/c1ccc(-c2cc(Cl)ccc2Cl)o1 | 3 | 4 | . | 0.066*
CCOC(=O)C1=C(NC(=O)c2ccc(Br)o2)Nc2ccccc2N=C1 | . | 6 | 0.73 | .
SMILES | b-catenin transl | MT stabilize HCS | ROMK primary | ROMK retest
O=S(=O)(c1ccccc1)N1CC=C(c2ccccc2)CC1 | -5 | 2 | -0.023 | .
O=C(Nc1cc2c(cc1Cl)OCCCO2)c1ccc(F)cc1 | 4 | 3 | -0.74 | .
COc1cccc(OCC(=O)NNC(=O)c2cccs2)c1 | 2 | 2 | 0.95 | .
Cn1cccc1CC(=O)NNC(=O)Nc1cccc(Cl)c1 | -2 | 3 | -0.39 | .
O=C(O)[C@H]1CCCC[C@H]1C(=O)NCCc1ccccc1 | -2 | 1 | 2.1 | .
Cc1cccc(NC(=O)c2cc([N+](=O)[O-])ccc2NCC2CCCO2)n1 (configuration not stated) | -1 | 4 | -2.2 | .
CCc1ccc(C(=O)CSc2nc(C)cc(=O)[nH]2)cc1 | 2 | 2 | 0.63 | .
CCCc1nc(SCC(=O)N2CCCc3ccccc32)c2c(=O)n(C)c(=O)n(C)c2n1 | 2 | 4 | . | 0.057*
Cc1nc(C/C(=N\N)c2ccc(O)cc2O)cs1 | -2 | 2 | 0.36 | .
c1ccc(Nc2nc(CSc3ncn[nH]3)cs2)cc1 | 0 | 5 | -2* | 0.079
Cc1ccc(/C=C2\SC(=S)N(CCCC(=O)Nc3ccccn3)C2=O)cc1 | -1 | 2 | . | 0.074
O=C(Cn1ncc2c3ccccc3n(Cc3ccccc3)c2c1=O)NCc1ccco1 | -1 | . | 0.34 | .
O=C(NN1C(=O)c2ccc3c4c(ccc(c24)C1=O)CC3)c1ccc(Br)cc1 | . | 1 | . | .
COCCNC(=O)/C(C#N)=C1\N=C(N)c2ccccc21 | -1 | 1 | . | .
COC(=O)CN1C(=O)COc2ccc(Cl)cc21 | 3 | 2 | 0.6 | .
CO/N=C/CC(=O)c1cnc(-c2ccc(Cl)cc2)s1 | 1 | 4 | 0.013 | .
CCOC(=O)c1cc(-c2ccc(OC)cc2)nc2c1c(C)nn2CCC(N)=S | -1 | 2 | 0.65 | .
COc1cc(/C=C(/C(=O)c2cccs2)c2nc3ccccc3[nH]2)ccc1O | 4 | 13 | . | 0.055*
Cc1ccc(OCCCC(=O)NC(C)c2ccccc2)cc1 (configuration not stated) | . | 2 | 3.2* | 0.092
Cc1cc(CNC(=O)c2cccnc2Cl)c2ccccc2n1 | -1 | 2 | . | .
CCOC(=O)C1=C(C)NC(C)=C(C(=O)OC)C1c1cccc(Cl)c1Cl (configuration not stated) | -1 | 2 | . | 0.073
CCc1ccc(-n2c(SCC(=O)Nc3cccc(S(=O)(=O)NC4=NCCCCC4)c3)nc3ccccc3c2=O)cc1 | 0 | 1 | -2.7* | ?
Cc1noc(C)c1COC(=O)c1cc(C)n(-c2ccccc2)c1C | -1 | 3 | . | 0.088
COc1cccc(-n2c(SCc3ccccn3)nc3c(c2=O)SCC3)c1 | . | 2 | 1.1* | 0.085
Cc1ccc(CN(CC(=O)NCCc2ccccc2)C(=O)CCCC(=O)Nc2cc(C)on2)cc1 | -5 | 2 | -0.083 | .
SMILES | b-catenin transl | MT stabilize HCS | ROMK primary | ROMK retest
CC(C(=O)N1CCN(C)CC1)N1C(=O)c2ccccc2C1=O (configuration not stated) | -1 | 2 | . | .
CN(c1ccc(C(=O)N2CCN(Cc3ccc4c(c3)OCO4)CC2)cc1)S(=O)(=O)c1ccccc1 | 0 | 2 | -1.4 | .
COc1ccc(OC)c(C2C=C(c3ccc(C)c(C)c3)Nc3nnnn32)c1 (configuration not stated) | 17 | . | . | .
Cc1cc(C)nc(/N=C2\NC(=O)CC(C(=O)O)N2c2ccc(C)c(C)c2)n1 (configuration not stated) | 1 | 2 | -0.017 | .
CC(C)C(c1nnnn1CC1CCCO1)N1CCN(Cc2ccc3c(c2)OCO3)CC1 (configuration not stated) | -1 | 3 | -1.4 | .
CCOc1ccccc1NC(=S)N1CCN(c2nc(-c3ccc(F)cc3)cs2)CC1 | 0 | 2 | -0.75 | .
C=CCOC(=O)C(C#N)c1nc2ccccc2nc1N1CCN(Cc2ccc3c(c2)OCO3)CC1 (configuration not stated) | -6 | 4 | -3.2* | 0.063*
OC(COc1ccc2cc(Br)ccc2c1)CN1CCCC1 (configuration not stated) | . | 3 | . | 0.064*
c1ccc(CSc2n[nH]c(-c3ccco3)n2)cc1 | 2 | 1 | 2* | 0.073
COC(=O)C1CCN(C(=O)CCCOc2ccccc2)CC1 | 0 | 5 | . | .
CCn1c2ccccc2c2cc(/C=N/NC(=O)c3ccccc3C)ccc21 | 1 | 15 | . | .
CCCC(=O)NC(=S)Nc1ccc(N2CCN(C(=O)c3cccs3)CC2)cc1 | -4 | 2 | -0.33 | .
CSCC[C@H](NC(=O)C1CCN(S(=O)(=O)c2ccc(C)cc2)CC1)C(=O)NC1CCS(=O)(=O)C1 (some centres not stated) | -2 | 3 | 0.43 | .
CC(C)CC(=O)NC(=S)Nc1ccccc1N1CCCC1 | 0 | . | . | .
Cc1ccnn1CC(=O)N/N=C/c1ccc2c(c1)OCO2 | 0 | 3 | 1.6 | .
CCOc1ccccc1NC(C)C(=O)Nc1cc(C(F)(F)F)ccc1N1CCOCC1 (configuration not stated) | -2 | 3 | . | .
